In brackets after ≈: the same amount, converted by molar mass.
Legend:
Assay type in all cases: functional
Rhizoctonia solani = assay: Antifungal activity against Rhizoctonia solani assessed as fungicidal activity at 200 mg/L (beneficial crop - cucumber)
Summary of the method: (§1)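 In vivo preventive test on cucumber as host plant.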

Podosphaera fuliginea [1] = assay: Antifungal activity against Podosphaera fuliginea in cucumber plants under greenhouse conditions assessed as fungicidal activity by in vivo assay; summary of the method: as §1
Podosphaera fuliginea [2] = assay: Antifungal activity against Podosphaera fuliginea assessed as fungicidal activity at 200 mg/L (beneficial crop - cucumber); summary of the method: as §1
[3] = system: Pseudoperonospora cubensis; assay: Antifungal activity against Pseudoperonospora cubensis assessed as fungicidal activity at 200 mg/L (beneficial crop - cucumber); summary of the method: as §1
Botrytis cinerea = assay: Antifungal activity against Botryotinia fuckeliana assessed as fungicidal activity at 200 mg/L (beneficial crop - cucumber); summary of the method: as §1
[4] = system: Pseudoperonospora cubensis; assay: Antifungal activity against Pseudoperonospora cubensis in cucumber plants under greenhouse conditions assessed as fungicidal activity by in vivo assay; summary of the method: as §1

CO/C=C(/C(=O)OC)c1ccccc1COc1cccc(C(=O)/C=C/c2ccc(C)c(C)c2)c1
inhibition at 200 µg/mL (Rhizoctonia solani): 0% | EC90 (Podosphaera fuliginea [1]): 139.47 µg/mL (≈ 305 µM) | inhibition at 200 µg/mL (Podosphaera fuliginea [2]): 92% | inhibition at 200 µg/mL [3]: 100% | inhibition at 200 µg/mL (Botrytis cinerea): 0%

CO/C=C(/C(=O)OC)c1ccccc1COc1cccc(C(=O)/C=C/c2cccc(Br)c2)c1
inhibition at 200 µg/mL (Rhizoctonia solani): 0% | inhibition at 200 µg/mL (Podosphaera fuliginea [2]): 99% | inhibition at 200 µg/mL [3]: 99% | inhibition at 200 µg/mL (Botrytis cinerea): 0% | EC90 [4]: 113.64 µg/mL (≈ 224 µM)

CO/C=C(/C(=O)OC)c1ccccc1COc1cccc(C(=O)/C=C/c2ccccc2Cl)c1
inhibition at 200 µg/mL (Rhizoctonia solani): 0% | inhibition at 200 µg/mL (Podosphaera fuliginea [2]): 94% | inhibition at 200 µg/mL [3]: 98% | inhibition at 200 µg/mL (Botrytis cinerea): 0% | EC90 [4]: 118.52 µg/mL (≈ 256 µM)

CO/C=C(/C(=O)OC)c1ccccc1COc1ccc(C(=O)/C=C/c2ccc3c(c2)OCO3)cc1
inhibition at 200 µg/mL (Rhizoctonia solani): 0% | inhibition at 200 µg/mL (Podosphaera fuliginea [2]): 0% | inhibition at 200 µg/mL [3]: 0% | inhibition at 200 µg/mL (Botrytis cinerea): 0%

CO/C=C(/C(=O)OC)c1ccccc1COc1cccc(C(=O)/C=C/c2ccc(Cl)cc2Cl)c1
inhibition at 200 µg/mL (Rhizoctonia solani): 30% | inhibition at 200 µg/mL (Podosphaera fuliginea [2]): 0% | inhibition at 200 µg/mL [3]: 54% | inhibition at 200 µg/mL (Botrytis cinerea): 0%

CO/C=C(/C(=O)OC)c1ccccc1COc1ccc(Cl)cc1C(=O)/C=C/c1ccccc1Cl
inhibition at 200 µg/mL (Rhizoctonia solani): 0% | inhibition at 200 µg/mL (Podosphaera fuliginea [2]): 0% | inhibition at 200 µg/mL [3]: 0% | inhibition at 200 µg/mL (Botrytis cinerea): 0%

CO/C=C(/C(=O)OC)c1ccccc1COc1ccccc1C(=O)/C=C/c1cccc(Br)c1
inhibition at 200 µg/mL (Rhizoctonia solani): 0% | inhibition at 200 µg/mL (Podosphaera fuliginea [2]): 0% | inhibition at 200 µg/mL [3]: 78% | inhibition at 200 µg/mL (Botrytis cinerea): 0%

CO/C=C(/C(=O)OC)c1ccccc1COc1ccc(C(=O)/C=C/c2ccc(C)cc2)cc1
inhibition at 200 µg/mL (Rhizoctonia solani): 38% | inhibition at 200 µg/mL (Podosphaera fuliginea [2]): 0% | inhibition at 200 µg/mL [3]: 75% | inhibition at 200 µg/mL (Botrytis cinerea): 0%

CCOc1ccc(/C=C/C(=O)c2cccc(OCc3ccccc3/C(=C\OC)C(=O)OC)c2)cc1
inhibition at 200 µg/mL (Rhizoctonia solani): 0% | inhibition at 200 µg/mL (Podosphaera fuliginea [2]): 0% | inhibition at 200 µg/mL [3]: 33% | inhibition at 200 µg/mL (Botrytis cinerea): 0%

CO/C=C(/C(=O)OC)c1ccccc1COc1ccc(Cl)cc1C(=O)/C=C/c1ccc(OC)cc1
inhibition at 200 µg/mL (Rhizoctonia solani): 0% | inhibition at 200 µg/mL (Podosphaera fuliginea [2]): 0% | inhibition at 200 µg/mL [3]: 0% | inhibition at 200 µg/mL (Botrytis cinerea): 0%

CO/N=C(/C(=O)OC)c1ccccc1COc1ccccc1C [KRESOXIM-METHYL]
EC90 (Podosphaera fuliginea [1]): 7.3 µg/mL (≈ 23.3 µM) | inhibition at 200 µg/mL (Podosphaera fuliginea [2]): 100% | inhibition at 200 µg/mL [3]: 100% | EC90 [4]: 154.92 µg/mL (≈ 494 µM)

CO/C=C(/C(=O)OC)c1ccccc1COc1ccc(C(=O)/C=C/c2ccc(Br)cc2)cc1
inhibition at 200 µg/mL (Rhizoctonia solani): 0% | inhibition at 200 µg/mL (Podosphaera fuliginea [2]): 0% | inhibition at 200 µg/mL [3]: 56% | inhibition at 200 µg/mL (Botrytis cinerea): 0%

CO/C=C(/C(=O)OC)c1ccccc1COc1cccc(C(=O)/C=C/c2ccccc2Br)c1
inhibition at 200 µg/mL (Rhizoctonia solani): 31% | inhibition at 200 µg/mL (Podosphaera fuliginea [2]): 59% | inhibition at 200 µg/mL [3]: 100% | inhibition at 200 µg/mL (Botrytis cinerea): 0%

CO/C=C(/C(=O)OC)c1ccccc1COc1ccccc1C(=O)/C=C/c1ccc(OC)cc1
inhibition at 200 µg/mL (Rhizoctonia solani): 0% | inhibition at 200 µg/mL (Podosphaera fuliginea [2]): 0% | inhibition at 200 µg/mL [3]: 0% | inhibition at 200 µg/mL (Botrytis cinerea): 0%

CO/C=C(/C(=O)OC)c1ccccc1COc1cccc(C(=O)/C=C/c2ccco2)c1
inhibition at 200 µg/mL (Rhizoctonia solani): 0% | inhibition at 200 µg/mL (Podosphaera fuliginea [2]): 0% | inhibition at 200 µg/mL [3]: 0% | inhibition at 200 µg/mL (Botrytis cinerea): 16%

CO/C=C(/C(=O)OC)c1ccccc1COc1ccc(C(=O)/C=C/c2ccco2)cc1
inhibition at 200 µg/mL (Rhizoctonia solani): 0% | inhibition at 200 µg/mL (Podosphaera fuliginea [2]): 0% | inhibition at 200 µg/mL [3]: 0% | inhibition at 200 µg/mL (Botrytis cinerea): 0%
